High-throughput results: PubChem, several laboratories
The list is not random: actives were taken first. Their share in the collection is about 1.3%.
SDO1 yeast rescue: growth rescue of sdo1-depleted yeast, primary screen, S. cerevisiae, bone marrow failure model. hit rate 0.21% among 140,000. z-score at 10 µM. S. cerevisiae sdo1-depleted JHY4D growth rescue, OD600 30 h; active compounds read high; pdr5 snq2 efflux-pump mutant strain. AID 817, 2007;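 active = z-score above 3 at both the 24 hr and the 30 hr optical density reads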;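 also: z-score against mean and SD of all compound wells on the same plate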
Yeast growth inh: growth inhibitors of yeast BB579 in restrictive medium, primary screen, yeast lifespan-shortening project, S. cerevisiae. hit rate 0.51% among 140,000. AID 804, 2007. inhibition, % at 10 µM. OD615, 48 h;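 active = inhibition above a set limit, 3 SD over the mean compound inhibition, cut at about 44% in these data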
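System: Saccharomyces cerevisiae DeaD strain BB579, replicative lifespan model yeast | Buffer or medium: Restrictive glucose-based CSMM-D medium | Times: 4 h preincubation and 48 h exposure at 30 °C | Detection: OD615 turbidity measurement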
Yeast lifespan up: compounds extending yeast replicative lifespan, primary screen, S. cerevisiae, OD615; hit rate 0.68% among 130,000; S. cerevisiae growth with nicotinamide; deaD strain in restrictive glucose medium; inhibition of the nicotinamide effect, % at 10 µM;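 active = inhibition above a set limit, placed 3 SD over the median of all compounds, cut at about 26% in these data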;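 also: 0% = nicotinamide-treated wells and 100% = cells grown without nicotinamide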
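Material: Modified budding yeast, DeaD strain | Medium: Restrictive glucose medium | Probe or stimulus: 1.5 mM nicotinamide | Dosing: Single dose 10 µM compound, 0.25% DMSO | Times: 48 h at 30 °C | Technique: OD615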
Efa HMGR inh: inhibitors of E. faecalis class II HMGR, primary screen, biochemical, Enterococcus faecalis. hit rate 0.41% among 190,000. inhibition, % at 10 µM. purified E. faecalis HMGR, NADPH absorbance 340 nm kinetic. HMG-CoA reductase (Enterococcus faecalis, mvaE). AID 1066, 2008;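 active = inhibition above a set limit, the median over all tested compounds plus 3 SD, cut at about 9.5% in these data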;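 also: enzyme runs in reverse so mevalonate oxidation gives rising NADPH absorbance; 0% = complete reaction with DMSO and 100% = background rate lacking mevalonate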
Active calls of the source: *; . = no result shown.

SMILES	SDO1 yeast rescue	Yeast growth inh	Yeast lifespan up	Efa HMGR inh
N/C(=N\OC(=O)COc1ccc2ccccc2c1Br)c1ccncc1	.	.	.	4
COc1ccc(NC(=S)N2CCN(CCN=CC3=C(O)CC(c4ccccc4)CC3=O)CC2)cc1 (centres undefined)	0.84	-35	50*	3
CCCOc1ccc(CNCCCOCC)cc1OC	.	.	.	0
O=C(Nc1ccc2c(c1)OCO2)C1CCCN1C(=O)OCc1ccccc1 (centres undefined)	-0.25	-36	-7	1
Cc1ccc(NC(=O)C2C(c3ccccc3)C=CC(c3ccccc3)C2C(=O)O)cc1 (centres undefined)	-0.26	-19	30*	1
Cc1cccc(C(=O)NC2CCN(C(=O)Nc3ccccc3C)CC2)c1	.	.	.	14*
Cc1ccc(NC(=O)C2CCCN(C(=O)c3ccc(Cl)cc3)C2)cc1S(=O)(=O)N1CCOCC1 (centres undefined)	.	.	.	-9
CC(=O)Oc1c(C(=O)c2nnc(C)o2)c(=O)n(C)c2ccccc12	0.75	19	54*	0
O=C1CC(c2ccc(F)cc2)CC(O)=C1C=NCCN1CCN(C(=O)Nc2ccccc2)CC1 (centres undefined)	0.08	-36	90*	-2
Nc1cccc2nc3ccccc3cc12	-0.42	59*	-5	3
CC1(C)CC(=O)C(C(=O)C2CCN(S(=O)(=O)c3ccccc3)CC2)C(=O)C1	.	.	.	-2
Cc1cc(C)c2c(N=NN(C)C)[nH]nc2n1	-0.52	73*	-8	3
Cc1cc(S(=O)(=O)N2CCCC(C(=O)Nc3ccc(C(=O)O)cc3)C2)ccc1Cl (centres undefined)	.	.	.	-9
O=C(O)c1ccccc1C(=O)NNc1ccc(Cl)cc1	-1.1	93*	-24	0
O=C(NC(=S)Nc1nc2c(s1)CSc1ccccc1-2)c1ccccc1	-0.65	-55	66*	-4
O=[N+]([O-])c1ccc(Cl)c(/C=N/Nc2nc(N3CCOCC3)nc(N3CCOCC3)n2)c1	1.7	-23	-7	-5
CC1Cc2ccccc2N1S(=O)(=O)c1cccc(C(=O)N2CCN(c3ncccn3)CC2)c1 (centres undefined)	.	.	.	-3
O=C(/C(=N/N=C/c1ccc(O)c(O)c1O)c1ccccc1)c1ccccc1	-0.58	95*	-11	2
COc1ccc(OC)c(-c2cc(C(=O)N3CCc4ccccc4C3)no2)c1	-1.7	-49	44*	-2
Cc1ccc(NC(=O)c2cccs2)cc1	0.06	-15	-7	-1
C/C(=N\NC(=O)c1ccccc1O)C1C(=O)c2ccccc2C1=O	-0.68	-49	98*	0
CCOc1ccc(C2C(C#N)=C(N)Oc3cc(C)oc(=O)c32)cc1 (centres undefined)	.	.	.	16*
COc1cccc(NC(=S)/C(=C(\[O-])c2ccc(C)c([N+](=O)[O-])c2)[n+]2ccccc2)c1	-0.47	-37	-29	6
CC(=O)OC(C(=O)NCCN1CCOCC1)c1c(F)cccc1F (centres undefined)	.	.	.	0
Cc1nc2ccc(NC(=S)NC3CCCCC3)cc2nc1C	.	.	.	-5
SMILES	SDO1 yeast rescue	Yeast growth inh	Yeast lifespan up	Efa HMGR inh
Cc1ccc(S(=O)(=O)NNC(=O)CCCCC(=O)NNS(=O)(=O)c2ccc(C)cc2)cc1	.	.	.	13*
CCN(CC)CCCOc1nc(C)nc2c1oc1ccccc12	0.53	-17	-8	-5
[N-]=[N+]=CC(=O)C(Cc1ccccc1)N1C(=O)c2ccccc2C1=O (centres undefined)	-0.37	-12	34*	-6
Cc1cc(N2CCC(C(=O)NC3CC3)CC2)nc(-c2ccccc2)n1	0.66	-61	-4	2
Clc1ccc(N/N=C/c2cccnc2)cc1	-2	66*	-7	2
Cc1cc(C)cc(-n2c(C)cc(C=C(C#N)C#N)c2C)c1	-1.3	-8	-12	-12
CCOC(=O)c1c(CN(CC)CC)oc2ccc(OC)cc12	0.49	-26	.	12*
Cc1ccc(/C(O)=C/C(=O)C(=O)NNC(=O)C(O)(c2ccccc2)c2ccccc2)cc1	0.76	-36	.	-1
CCn1c(=O)cc(SCC(=O)Nc2ccc(C)cn2)c2ccccc21	.	.	.	-3
Cc1cccc(NC(=O)CC2SC(=O)N(c3ccccc3)C2=O)c1 (centres undefined)	0.47	50*	14	-7
N#CCCN(C(=O)COc1ccc(C#N)cc1)c1ccc(F)cc1	.	.	.	-1
O=C(CCCn1c(=S)[nH]c2ccsc2c1=O)Nc1ccc2c(c1)OCCO2	.	.	.	-1
CCSc1nnc(NC(=O)C2(C)Cc3ccccc3C(=O)O2)s1 (centres undefined)	-1.3	-3	37*	-4
COc1cc(OC)cc(-c2nc3ccccc3c(=O)n2OC(=O)c2ccccc2C)c1	0.09	-12	61*	-2
Cc1cccc(N2C(=O)/C(=C\c3ccc(OC(F)F)cc3)c3ccccc3C2=O)c1	-0.99	-27	47*	2
COc1ccc(OCc2nnc(SCC(=O)c3c(N)n(C)c(=O)n(C)c3=O)n2-c2ccccc2F)cc1	.	.	.	-3
O=C(c1c(O)c2ccccc2oc1=O)C1CCCCC1	0.32	-4	29*	-4
CN1C(=O)CSC1=NC12CC3CC(CC(C3)C1)C2	0.82	0	53*	1
Cc1cc(-c2nn(-c3ccccc3F)cc2CN(C)CC(O)CO)c(C)s1 (centres undefined)	.	.	.	-5
O=C(COC(=O)c1ccccc1[N+](=O)[O-])Nc1cc(S(=O)(=O)N2CCOCC2)ccc1N1CCCC1	.	.	.	1
COc1cc(/C=N/NC(=O)c2ccncc2)ccc1OC(=O)c1ccccc1Cl	.	.	.	-4
N#C/C(=C\c1ccccc1)C(=O)OCC(=O)N1CCCC1	.	.	.	-6
CCCCOC(=O)n1c(=O)oc2cc(S(=O)(=O)N3CCCCC3)ccc21	-0.95	-46	68*	-6
O=C(/C=C/c1ccccc1)CC(O)(c1ccccc1)C(F)(F)F (centres undefined)	-2	-27	35*	4
CCCC(=O)NCCCc1nc2ccccc2n1C	0.1	1	-3	-8
SMILES	SDO1 yeast rescue	Yeast growth inh	Yeast lifespan up	Efa HMGR inh
Cc1occc1-c1nnc(SCC(N)=O)o1	.	.	.	-7
O=C1c2ccccc2C(Nc2ccc3c(c2)OCCO3)N1c1ccccn1 (centres undefined)	-0.66	-15	36*	-2
Fc1ccccc1NC(=S)N(CCN1CCCCCC1)Cc1cccs1	.	.	.	-6
O=C1CC(C(=O)Nc2cccc(Cl)c2)n2ncnc2N1 (centres undefined)	.	.	.	12*
C#CCOc1ccc(Cl)cc1/C=N/O	1.3	-14	-15	-2
CCOC(=O)c1c(NC(=O)CN2CCOCC2)sc(C(=O)NC)c1C	0.81	-22	-2	0
CCCNCc1cc(OC)c(OCc2ccccc2)cc1Br	.	.	.	19*
COc1ccc(/C=N/NC(=O)c2ccoc2C)cc1O	0.47	-17	-1	1
COc1ccc(/C=C/C(=O)CC(O)(c2ccccc2)C(F)(F)F)cc1 (centres undefined)	-1.6	-21	.	-11
